Test system: HEK-293T
Experiment: Multiplex assay against HEK293T;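 as to Population Tubulin-Different-Phenotype (%): share of the cells with healthy nuclei that show this phenotype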
Assay type: toxicity, cell-based
Conditions: human
Method in brief: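 Live cells carried four stains from seeding: Hoechst33342, BioTracker Green Microtubule Cytoskeleton Dye, MitoTracker Red and Annexin V Alexa Fluor 680. They were imaged on a CQ1 microscope at 37°C and 5% CO2 after compound addition. Using CellPathfinder machine-learning gating, cells were split into Hoechst high-intensity objects or normal cells, normal cells into healthy, pyknosed or fragmented nuclei, and pyknosed cells into mitotic or apoptotic; tubulin, mitochondrial-mass and membrane-permeability phenotypes are per cents of healthy-nucleus cells.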

[1] = 12 h, 1 µM, compound concentration 1 uM, replicate 1
[2] = 12 h, 1 µM, compound concentration 1 uM, replicate 2
[3] = 12 h, 10 µM, compound concentration 10 uM, replicate 1
[4] = 12 h, 10 µM, compound concentration 10 uM, replicate 2
[5] = 24 h, 1 µM, compound concentration 1 uM, replicate 1
[6] = 24 h, 1 µM, compound concentration 1 uM, replicate 2
[7] = 24 h, 10 µM, compound concentration 10 uM, replicate 1
[8] = 24 h, 10 µM, compound concentration 10 uM, replicate 2

Cl.Cl.NC1(c2ccc(-c3nc4ccn5c(=O)[nH]nc5c4cc3-c3ccccc3)cc2)CCC1
Population Apoptotic (%) [1]: 25%
Population Fragmented Nuclei (%) [1]: 19%
Population Healthy Nuclei (%) [1]: 63%
Population Hoechst High Intensity Objects (%) [1]: 20%
Population Membrane Permeable-Phenotype (%) [1]: 13%
Population Mitochondria Different-Phenotype (%) [1]: 10%
Population Mitotic Cells (%) [1]: 74%
Population Normal (%) [1]: 79%
Population Pyknosed Nuclei (%) [1]: 17%
Population Tubulin-Different-Phenotype (%) [1]: 15%
Total Cell Count [1]: 657
Population Apoptotic (%) [2]: 11%
Population Fragmented Nuclei (%) [2]: 8%
Population Healthy Nuclei (%) [2]: 85%
Population Hoechst High Intensity Objects (%) [2]: 5%
Population Membrane Permeable-Phenotype (%) [2]: 6%
Population Mitochondria Different-Phenotype (%) [2]: 20%
Population Mitotic Cells (%) [2]: 88%
Population Normal (%) [2]: 94%
Population Pyknosed Nuclei (%) [2]: 6%
Population Tubulin-Different-Phenotype (%) [2]: 34%
Total Cell Count [2]: 1341
Population Apoptotic (%) [3]: 31%
Population Fragmented Nuclei (%) [3]: 27%
Population Healthy Nuclei (%) [3]: 30%
Population Hoechst High Intensity Objects (%) [3]: 56%
Population Membrane Permeable-Phenotype (%) [3]: 18%
Population Mitochondria Different-Phenotype (%) [3]: 27%
Population Mitotic Cells (%) [3]: 68%
Population Normal (%) [3]: 43%
Population Pyknosed Nuclei (%) [3]: 42%
Population Tubulin-Different-Phenotype (%) [3]: 43%
Total Cell Count [3]: 496
Population Apoptotic (%) [4]: 14%
Population Fragmented Nuclei (%) [4]: 5%
Population Healthy Nuclei (%) [4]: 71%
Population Hoechst High Intensity Objects (%) [4]: 65%
Population Membrane Permeable-Phenotype (%) [4]: 23%
Population Mitochondria Different-Phenotype (%) [4]: 25%
Population Mitotic Cells (%) [4]: 85%
Population Normal (%) [4]: 34%
Population Pyknosed Nuclei (%) [4]: 22%
Population Tubulin-Different-Phenotype (%) [4]: 82%
Total Cell Count [4]: 798
Population Apoptotic (%) [5]: 23%
Population Fragmented Nuclei (%) [5]: 20%
Population Healthy Nuclei (%) [5]: 68%
Population Hoechst High Intensity Objects (%) [5]: 17%
Population Membrane Permeable-Phenotype (%) [5]: 18%
Population Mitochondria Different-Phenotype (%) [5]: 8%
Population Mitotic Cells (%) [5]: 76%
Population Normal (%) [5]: 82%
Population Pyknosed Nuclei (%) [5]: 10%
Population Tubulin-Different-Phenotype (%) [5]: 38%
Total Cell Count [5]: 645
Population Apoptotic (%) [6]: 8%
Population Fragmented Nuclei (%) [6]: 23%
Population Healthy Nuclei (%) [6]: 73%
Population Hoechst High Intensity Objects (%) [6]: 7%
Population Membrane Permeable-Phenotype (%) [6]: 14%
Population Mitochondria Different-Phenotype (%) [6]: 4%
Population Mitotic Cells (%) [6]: 91%
Population Normal (%) [6]: 92%
Population Pyknosed Nuclei (%) [6]: 3%
Population Tubulin-Different-Phenotype (%) [6]: 46%
Total Cell Count [6]: 2029
Population Apoptotic (%) [7]: 41%
Population Fragmented Nuclei (%) [7]: 40%
Population Healthy Nuclei (%) [7]: 21%
Population Hoechst High Intensity Objects (%) [7]: 63%
Population Membrane Permeable-Phenotype (%) [7]: 23%
Population Mitochondria Different-Phenotype (%) [7]: 38%
Population Mitotic Cells (%) [7]: 58%
Population Normal (%) [7]: 36%
Population Pyknosed Nuclei (%) [7]: 38%
Population Tubulin-Different-Phenotype (%) [7]: 41%
Total Cell Count [7]: 436
Population Apoptotic (%) [8]: 12%
Population Fragmented Nuclei (%) [8]: 7%
Population Healthy Nuclei (%) [8]: 53%
Population Hoechst High Intensity Objects (%) [8]: 69%
Population Membrane Permeable-Phenotype (%) [8]: 29%
Population Mitochondria Different-Phenotype (%) [8]: 20%
Population Mitotic Cells (%) [8]: 88%
Population Normal (%) [8]: 30%
Population Pyknosed Nuclei (%) [8]: 39%
Population Tubulin-Different-Phenotype (%) [8]: 92%
Total Cell Count [8]: 837
